Test results from ChEMBL document CHEMBL3259808, “Optimization of antitrypanosomatid agents: identification of nonmutagenic drug candidates with in vivo activity” (J Med Chem, 2014).

How the values were obtained:
Trypanosoma cruzi [1] = experiment: (§1) Antitrypanosomal activity against Trypanosoma cruzi CL Brener infected in BALB/c mouse assessed as mouse survival at 107 umol/kg/day, po administered in cholesterol/surfactant/phosphate buffer in 19 day schedule including 5 days of dosing 2 days of resting and final 4 days of dosing measured up to 60 days relative to control; type: functional
Summary of the method: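 Oral gavage of infected male BALB/c mice at 50 mg/kg/day in cholesterol/surfactant/phosphate buffer pH 7.4 microemulsion, from day 6 postinfection. Schedule: 5 days dosing, 2 rest, 5 dosing, 2 rest, 4 dosing. n = 6/group, with vehicle controls. Parasitemia was read weekly in tail-vein blood for 60 days and mortality recorded.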

Trypanosoma cruzi [2] = experiment: Antitrypanosomal activity against Trypanosoma cruzi Tulahuen 2 epimastigotes assessed as growth inhibition after 5 days; type: functional, organism-based; conditions: Trypanosoma cruzi, Tulahuen 2, 120 h
Summary of the method: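 Epimastigotes were grown axenically at 28 °C in BHI-tryptose with 5% FBS and seeded from a 5–7 day culture at 1 × 10⁶ cells/mL. Drug from a DMSO stock was added (final DMSO ≤0.4%; the control contained 0.4% DMSO). Duplicates were run. A600 was read at day 5, and % inhibition was calculated relative to day-0 and control readings. IC50 = concentration that halves the absorbance ratio.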

Salmonella typhimurium [3] = experiment: Mutagenic activity in Salmonella typhimurium TA1537 at 6 to 500 ug/plate by Ames test in presence of mouse liver S9 fraction; type: toxicity, organism-based; conditions: salmonella enterica subsp. enterica serovar typhimurium
Summary of the method: (§2)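 Plate-incorporation Ames test on minimal glucose agar with 500 μL Aroclor-treated mouse liver S9 added. DMSO solutions were tested at five consecutive 3-fold dilutions from the highest non-toxic dose, in triplicate, with a DMSO negative control. Revertants were counted manually; a compound was scored mutagenic when revertants were at least twice the negative control for two or more consecutive doses.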

[4] = Stability of the compound in eumulgin HRE 40, sodium oleate, soya phosphatidylcholine, cholesterol, and phosphate buffer at pH 7.4 at 4 degC; type: physicochemical
Summary of the method: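 Storage stability of the compound in vehicle V2, a microemulsion of surfactant (Eumulgin HRE 40/sodium oleate/soya phosphatidylcholine, 10%), cholesterol oil phase (10%) and pH 7.4 phosphate buffer (80%), followed over 1 week at 4 °C.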

[5] = Stability of the compound in aqueous solution assessed as compound remaining at 1 mM at pH 7.4 after 1 hr by TLC analysis; type: physicochemical; conditions: aqueous solution, pH 7.4; read-out: Stability
Summary of the method: (§3)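 DMSO stocks diluted to final 1 mM in KCl·HCl pH 1.0, citrate pH 6.0, Tris·HCl pH 7.4 or borax·HCl pH 9.0 buffer. Incubated 1 h at 37 °C, then ethyl acetate extracts checked by TLC for decomposition products.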

Salmonella typhimurium [6] = experiment: Mutagenic activity in Salmonella typhimurium TA1537 at 6 to 500 ug/plate by Ames test; type: toxicity, organism-based; conditions: salmonella enterica subsp. enterica serovar typhimurium
Summary of the method: (§4)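 Direct plate incubation on minimal glucose agar (Vogel-Bonner E). Compound toxicity to the bacteria was checked first. DMSO solutions were tested at five consecutive 3-fold dilutions, starting from the highest non-toxic dose, in triplicate, without metabolic activation. DMSO served as negative control. Revertants were counted manually; mutagenic = revertants at least double the negative control at two or more consecutive doses.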

[7] = Selectivity index, ratio of IC50 for mouse J774.1 cells to IC50 for Trypanosoma cruzi Sylvio X-10 amastigotes; type: toxicity; conditions: read-out: Ratio IC50
Summary of the method: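 J774.1 macrophages grown in DMEM with 10% heat-inactivated FCS and allowed to attach 48 h, then exposed 48 h at 37 °C to 12.5–400.0 μM. Triplicates. MTT 0.1 mg/mL for 3 h, read at 560 nm; IC50 by linear regression against the solvent control. SI = IC50 J774.1 / parasite IC50 (Sylvio X-10 amastigotes or Tulahuen 2 epimastigotes, the latter measured by A600 growth inhibition at day 5).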

Trypanosoma cruzi [8] = experiment: as §1, with “peak of maximum parasitemia” for “mouse survival”; type: functional
Summary of the method: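 Male BALB/c mice (n = 6/group) were infected i.p. with 10³ blood trypomastigotes. From day 6 they were dosed orally in microemulsion vehicle on a schedule of 5 days on, 2 off, 5 on, 2 off, 4 on. Controls received vehicle. Parasitemia was counted weekly in tail-vein blood for 60 days, and mortality was recorded.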

Salmonella typhimurium [9] = experiment: Mutagenic activity in Salmonella typhimurium TA100 at 6 to 500 ug/plate by Ames test in presence of mouse liver S9 fraction; type: toxicity, organism-based; conditions: salmonella enterica subsp. enterica serovar typhimurium; summary of the method: as §2
[10] = Selectivity index, ratio of IC50 for African green monkey Vero cells to IC50 for Trypanosoma cruzi Sylvio X-10 amastigotes; type: toxicity, cell-based; conditions: read-out: Ratio IC50
Summary of the method: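 VERO cytotoxicity: cells exposed 48 h at 37 °C, 5% CO2 to serial dilutions from a maximum of 2000 μM (DMSO stocks; DMSO <0.1% control); growth inhibition read by MTT at 570 nm. Amastigote IC50: Sylvio X-10-infected VERO cells, five doses, infected cells counted among 300 (Giemsa), quadruplicate, three experiments, sigmoidal fit. SI = IC50 VERO / IC50 amastigote.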

Salmonella typhimurium [11] = experiment: Mutagenic activity in Salmonella typhimurium TA102 at 6 to 500 ug/plate by Ames test in presence of mouse liver S9 fraction; type: toxicity, organism-based; conditions: salmonella enterica subsp. enterica serovar typhimurium; summary of the method: as §2
Salmonella typhimurium [12] = experiment: Mutagenic activity in Salmonella typhimurium TA102 at 6 to 500 ug/plate by Ames test; type: toxicity, organism-based; conditions: salmonella enterica subsp. enterica serovar typhimurium; summary of the method: as §4
Salmonella typhimurium [13] = experiment: Mutagenic activity in Salmonella typhimurium TA98 at 6 to 500 ug/plate by Ames test; type: toxicity, organism-based; conditions: salmonella enterica subsp. enterica serovar typhimurium
Summary of the method: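 Ames plate-incorporation assay with S. typhimurium TA98 in Vogel-Bonner E minimal glucose agar. Toxicity toward the bacteria was checked first. DMSO solutions were run in triplicate at five consecutive third-dilutions, starting at the highest non-toxic dose. Positive controls were 4-nitro-o-phenylenediamine (20.0 μg/plate) and 2-aminofluorene (10.0 μg/plate); DMSO was the negative control. Revertants were counted manually. A compound was called mutagenic when revertants were at least twice the negative control at two or more consecutive doses.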

Trypanosoma cruzi [14] = experiment: Antitrypanosomal activity against Trypanosoma cruzi Sylvio X-10 amastigotes infected in African green monkey Vero cells assessed as eradication of amastigotes after 5 days by Giemsa staining-based assay; type: functional, organism-based; conditions: Sylvio X-10, Vero, 120 h
Summary of the method: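 VERO cells in RPMI 1640 with 10% hiFCS were allowed to adhere for 24 h at 37 °C in 5% CO₂, then infected with tissue-derived trypomastigotes at 10:1. Free parasites were washed off after 24 h, and cultures were treated at five compound doses (text gives 72 h / 5 days). Cultures were methanol-fixed and Giemsa-stained, and infected cells were counted among 300. Quadruplicates were run in three independent experiments. IC50/IC90 were obtained by sigmoidal regression.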

[15] = Stability of the compound in aqueous solution assessed as compound remaining at 1 mM at pH 6 after 1 hr by TLC analysis; type: physicochemical; conditions: aqueous solution, pH 6; read-out: Stability; summary of the method: as §3
Salmonella typhimurium [16] = experiment: Mutagenic activity in Salmonella typhimurium TA1535 at 6 to 500 ug/plate by Ames test; type: toxicity, organism-based; conditions: salmonella enterica subsp. enterica serovar typhimurium; summary of the method: as §4
Salmonella typhimurium [17] = experiment: Mutagenic activity in Salmonella typhimurium TA100 at 6 to 500 ug/plate by Ames test; type: toxicity, organism-based; conditions: salmonella enterica subsp. enterica serovar typhimurium; summary of the method: as §4
[18] = Stability of the compound in aqueous solution assessed as compound remaining at 1 mM at 37 degC after 1 hr by TLC analysis in presence of rat liver cytosolic fraction; type: ADME; conditions: cytosol, 1000 µM
Summary of the method: (§5)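 Rat liver cytosolic (100 000g supernatant) and microsomal (100 000g pellet, washed and resuspended in Tris·HCl) fractions, fresh or stored at −80 °C; protein measured by BCA. Compound incubated with the fraction 1 h at 37 °C and analysed by TLC of extracts.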

Salmonella typhimurium [19] = experiment: Mutagenic activity in Salmonella typhimurium TA1535 at 6 to 500 ug/plate by Ames test in presence of mouse liver S9 fraction; type: toxicity, organism-based; conditions: salmonella enterica subsp. enterica serovar typhimurium; summary of the method: as §2
Mus musculus = experiment: Toxicity in BALB/c mouse assessed as mortality at 100 mg/kg/day, po for 14 days; type: organism-based; design: route oral; conditions: in vivo, 336 h
Summary of the method: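 Uninfected female BALB/c mice (n = 2/group) received intragastric gavage daily for 14 days in saline/Tween 80 (4:1). They were weighed and monitored daily, then sacrificed for macroscopic necropsy of organs.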

[20] = Stability of the compound in aqueous solution assessed as compound remaining at 1 mM at 37 degC after 1 hr by TLC analysis in presence of rat liver microsomal fraction; conditions: microsomes, 1000 µM; summary of the method: as §5
[21] = Stability of the compound in aqueous solution assessed as compound remaining at 1 mM at pH 9 after 1 hr by TLC analysis; type: physicochemical; conditions: aqueous solution, pH 9; read-out: Stability; summary of the method: as §3

Br.C=CCn1c(-c2ccc3ccccc3c2)cs\c1=N/N=C/C=C/c1ccco1
survival at 107 µmol/kg (Trypanosoma cruzi [1]): 100% | IC50 (Trypanosoma cruzi [2]): 2.4 µM | Activity (Salmonella typhimurium [3]): Non-toxic | Stability [4]: Stable | remaining at 1 h, 1000 µM [5]: > 95% | Activity (Salmonella typhimurium [6]): Non-toxic | selectivity ratio [7]: > 120 | Time (Trypanosoma cruzi [8]): 42 days | Activity (Salmonella typhimurium [9]): Non-toxic | selectivity ratio [10]: > 1000 | Activity (Salmonella typhimurium [11]): Non-toxic | Activity (Salmonella typhimurium [12]): Non-toxic | Activity (Salmonella typhimurium [13]): Non-toxic | IC50 (Trypanosoma cruzi [14]): < 0.21 µM | remaining at 1 h, 1000 µM [15]: > 95% | Activity (Salmonella typhimurium [16]): Non-toxic | Activity (Salmonella typhimurium [17]): Non-toxic | Stability [18]: Stable | Activity (Salmonella typhimurium [19]): Non-toxic | Activity (Mus musculus): Non-toxic | Stability [20]: Stable | remaining at 1 h, 1000 µM [21]: > 95%
